Data as given in PubChem BioAssay AID1385 (PCMD, 2008).
Hit rate of the full screen: of about 200,000 compounds, about 170 (0.085%) were called active.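 How the source made its calls: active means inhibition above 40% at the single screening dose; inactive means the rest.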 The list comes from a sample in which actives are over-represented; it also holds similar structures and randomly drawn compounds.

molecular target: DNA repair protein RAD51 homolog 1 (Homo sapiens) (UniProt Q06609); experiment: blockers of RAD51-mediated homologous recombination – biochemical, fluorescence, primary screen (AID 1385); settings: hRad51 DNA strand exchange, fluorescence dequenching; at 10 µM; stronger effect = higher value;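 further: 0% = DMSO control wells and 100% = blanks with heterologous ssDNA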
Sequence (Q06609 whole entry, looked up): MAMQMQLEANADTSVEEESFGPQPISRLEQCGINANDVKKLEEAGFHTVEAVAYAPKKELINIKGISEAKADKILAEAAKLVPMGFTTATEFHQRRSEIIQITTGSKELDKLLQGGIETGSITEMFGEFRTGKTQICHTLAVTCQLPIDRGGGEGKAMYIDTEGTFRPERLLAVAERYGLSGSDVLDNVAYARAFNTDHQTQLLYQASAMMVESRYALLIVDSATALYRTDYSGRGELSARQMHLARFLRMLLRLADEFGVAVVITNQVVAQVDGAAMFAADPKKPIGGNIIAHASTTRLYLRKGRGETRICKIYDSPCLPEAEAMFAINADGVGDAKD
Summary of the method: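 Material: human Rad51–ssDNA filaments; Probe or stimulus: labelled 47-mer dsDNA for strand exchange; Doses: single 10 µM dose; Incubation: 37 °C 15-min filament assembly, 30-min compound preincubation, 15-min exchange; Technique: FRET fluorescence dequenching, excitation 485 nm, emission 520 nm; Measure: Fluorescence-based percent inhibition, control- and blank-normalised; Benchmarks: plate control and blank wells.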

| SMILES | inhibition |
| --- | --- |
| N#Cc1c(NCCO)ccc([N+](=O)[O-])c1NCCO | 16.9% (inactive) |
| NC(=O)c1nnsc1-c1ccc(-c2snnc2C(N)=O)cc1 | -31.9% (inactive) |
| Cn1c(=O)c(=O)n(C)c2cc(S(=O)(=O)NCCN3CCN(c4ccccc4F)CC3)ccc21 | 0.68% (inactive) |
| CC(C)CC(=O)NC(=S)NCc1ccccc1 | 1.47% (inactive) |
| CCN(CC)c1ccc(NC(=O)C2CCC(CNc3c(N4CCCC4)c(=O)c3=O)CC2)c(C)c1 (configuration not stated) | 15.6% (inactive) |
| CCn1c(SCC(=O)Nc2sc(C)c(C)c2C#N)nnc1C1CC1 | -26.7% (inactive) |
| Cc1cc(Nc2ccc(N3CCOCC3)cc2)c2cccc(C)c2n1 | 15.5% (inactive) |
| COc1ccc(Cn2c(O)c(/C=C3/C=CC=N3)c(=O)[nH]c2=O)cc1 | -6.92% (inactive) |
| COc1ccccc1Cn1c(CO)nc2ccccc21 | -28.4% (inactive) |
| COc1cccc(C(=O)Nc2ccc(NC(=O)c3ccco3)cn2)c1 | -3.19% (inactive) |
| Cc1nc(-c2ccc(Cl)cc2)sc1C1(C)CC(c2ccc(Br)cc2)=NO1 (configuration not stated) | -6.72% (inactive) |
| CCCSc1ncccc1C(=O)O | 14.8% (inactive) |
| Nc1scc[n+]1Cc1cccc2cccnc12 | 9.86% (inactive) |
| O=C(Nc1nc2ccc([N+](=O)[O-])cc2s1)c1ccncc1 | 6.33% (inactive) |
| Fc1ccc(Nc2nnns2)cc1 | -7.15% (inactive) |
| C=CCN1CC(C)/C(=N\O)CC1C (configuration not stated) | -1.92% (inactive) |
| COc1ccc(CCNC2=CC(=O)CC(C)(C)C2)cc1 | 3.57% (inactive) |
| Cc1ccsc1/C=N/NC(=O)Cc1cc(=O)[nH][nH]1 | 16.7% (inactive) |
| C/C(Cc1ccccc1)=N\NC(=O)CNC(=O)c1ccccc1Cl | 11.3% (inactive) |
| CCNc1nc(NCC)nc(N/N=C/c2ccc(O)c(OC)c2)n1 | 5.6% (inactive) |
| Clc1ccc(C[n+]2cc(-c3ccccc3)n3c2CCC3)cc1 | 18.9% (inactive) |
| Cc1nc2nc(SCC(=O)c3ccccc3)[nH]c2cc1Br | -17.9% (inactive) |
| Oc1c(Br)cc(/C=N/NC(=S)NCC2CCCO2)cc1Br (configuration not stated) | -9.24% (inactive) |
| CC1(C)CCSC(/C=C/c2ccccc2)=N1 | 10.2% (inactive) |

| SMILES | inhibition |
| --- | --- |
| O=C(C1=C(O)C(=O)N(CCOCCO)C1c1ccccn1)c1cccs1 (configuration not stated) | 21.9% (inactive) |
| CCn1c(=O)c2cc(C(=O)Nc3cccc(C(C)=O)c3)sc2c2ccccc21 | -1.26% (inactive) |
| CC(C)CCN1NC2(CCC(C)CC2)NC1=S (configuration not stated) | 7.9% (inactive) |
| O=C(Cn1cnc2ccccc2c1=O)Nc1cccc(S(=O)(=O)N2CCCCC2)c1 | 11.5% (inactive) |
| Cc1ccnc(NC(=O)c2ccc(NC(=O)c3ccco3)cc2)c1 | -5.85% (inactive) |
| OC(CNCc1ccc2c(c1)OCO2)COc1ccccc1 (configuration not stated) | 1.14% (inactive) |
| CC(=O)NCc1ccc(S(=O)(=O)NC2CCN(Cc3ccccc3)CC2)cc1 | -43.1% (inactive) |
| NC(=O)c1ccc(-c2csnn2)cc1 | 9.52% (inactive) |
| COc1ccccc1-n1cn[nH]c1=S | 26.3% (inactive) |
| O=c1cc(CCl)nc2scc(-c3ccccc3)n12 | -3.51% (inactive) |
| CN(C)S(=O)(=O)c1ccc(Cl)c(NC(=O)COC(=O)CC(NC(N)=O)c2ccc(Cl)cc2)c1 (configuration not stated) | -44.1% (inactive) |
| O=C1N[C@H](Cc2ccccc2)C(=O)N[C@H]1Cc1cn(S(=O)(=O)c2ccccc2)c2ccccc12 | -3.92% (inactive) |
| CC(C)S(=O)(=O)c1csc(NC(=O)Nc2ccc(Cl)cc2)c1Cl | -3.14% (inactive) |
| CCC(CC)c1nnc(NC(=O)c2nn(C)c(=O)c3ccccc23)s1 | 6.66% (inactive) |
| C/C(CC(=O)NC(C)c1ccccc1)=N\NC(N)=S (configuration not stated) | 21.4% (inactive) |
| CCOC(=O)COc1nc(C)cc(C(F)(F)F)c1C#N | -33.8% (inactive) |
| CN(C)CCCN(Cc1cc2cc3c(cc2[nH]c1=O)OCCO3)C(=O)NC1CCCCC1 | 0.9% (inactive) |
| COC(=O)[C@H](Cc1ccccc1)NC(=O)Nc1ccc(OC)cc1 | 7.38% (inactive) |
| COc1ccc(C(=O)O/N=C(\N)Cc2ccc(Cl)cc2Cl)cc1OC | 1.56% (inactive) |
| O=C(O)CC12CC3CC(C1)CC(n1ncc(NCc4ccc(F)cc4)c(Cl)c1=O)(C3)C2 | -1.62% (inactive) |
| COCCn1c(SCC(=O)c2[nH]c(C)c(C(C)=O)c2C)nc2ccccc2c1=O | -4.09% (inactive) |
| Cc1ccc(C(=O)COc2cccc(NC(=O)c3ccco3)c2)cc1 | 89.3% (active) |
| FC(F)(F)c1cccc(-c2nc(COc3ccc(Cl)cc3Cl)no2)c1 | 4.51% (inactive) |
